The list is not random: actives were taken first. Their share in the collection is about 1.9%.
APJ antagonist – blocks the human apelin receptor APJ | CHO-K1 APJ beta-arrestin complementation, luminescence | inhibition, % at 20 µM | actives 0.32% (n = 330,000) | AID 2521;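 active = inhibition above about 40% at 20 µM, limit read from the data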;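 note: cells challenged with 10 nM apelin-13 agonist together with compound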
EBI2 block – antagonists of human EBI2 receptor. inhibition, % at 5 µM. actives 0.81% (n = 360,000). P32249. EBI2 beta-arrestin recruitment, luminescence, 7a,25-OHC stimulated. AID 651636; in the data active = inhibition above about 38%;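 note: enzyme fragment complementation signal reports receptor beta-arrestin coupling in cells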
Target sequence (P32249 whole entry, looked up, the tested form may be a part): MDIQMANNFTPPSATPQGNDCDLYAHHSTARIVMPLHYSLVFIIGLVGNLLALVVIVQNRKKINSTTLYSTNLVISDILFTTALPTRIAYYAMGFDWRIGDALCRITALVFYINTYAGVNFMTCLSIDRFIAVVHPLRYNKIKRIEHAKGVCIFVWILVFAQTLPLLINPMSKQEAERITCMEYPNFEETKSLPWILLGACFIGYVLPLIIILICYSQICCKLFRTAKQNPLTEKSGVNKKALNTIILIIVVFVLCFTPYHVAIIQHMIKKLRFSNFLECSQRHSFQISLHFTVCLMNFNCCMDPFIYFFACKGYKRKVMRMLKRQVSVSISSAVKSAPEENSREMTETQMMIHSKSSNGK
CCR6 antag – CCR6 (human) receptor antagonism; CHO-K1 CCR6 PathHunter beta-arrestin, luminescence, CCL20-stimulated; inhibition, % at 20 µM; actives 0.49% (n = 340,000); P51684;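 active = compounds whose inhibition of the agonist-driven luminescence signal at 20 µM reaches about 50%, limit read from the data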;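 note: cells stimulated with CCL20 at 14 nM final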
TAG inh – triacylglycerol accumulation inhibition. H9c2 cells, Nile Red lipid (TAG) fluorescence; cells loaded with 200 µM oleic acid. inhibition, % at 12.5 µM. actives 0.66% (n = 230,000). AID 651582;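 active = pattern-corrected inhibition of lipid staining of at least 50% with the nuclear-stain viability signal not falling by more than 50%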
APJ agonist – activates the human apelin receptor APJ | activation, % at 20 µM | CHO-K1 APJ PathHunter beta-arrestin, luminescence; 0% DMSO wells, 100% apelin | P35414 | actives 0.11% (n = 330,000);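 active = activation more than six SD over the plate average, tested at 20 µM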
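Assay system: CHO-K1 APJ beta-arrestin complementation cell line / Compound: single test compound dose, 20 µM final, 1% DMSO / Times: overnight seeding, 90 min compound at 25 °C, 1 h detection / Technique: beta-gal luminescence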
CXCR6 inh – inhibitors of human CXCR6 receptor; O00574; CHO-K1 PathHunter CXCR6 beta-arrestin, luminescence; inhibition, % at 20 µM; actives 0.36% (n = 360,000); AID 602244; in the data active = inhibition above about 34%, passing the limit was not always enough;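 note: antagonist mode with CXCL16 agonist at 10 nM final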
CXCR6 antag conf – CXCR6 antagonism confirmation, single concentration | CHO-K1 CXCR6 PathHunter beta-arrestin, luminescence | shares compounds with CXCR6 inh | AID 602409 | inhibition, % at 20 µM | actives 65% (n = 700);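 active = mean inhibition over four retests above 40%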;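 note: receptor stimulated with 10 nM CXCL16 agonist; beta-galactosidase fragment complementation upon beta-arrestin recruitment to receptor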
H9c2 TAG conf – confirmation of triacylglycerol accumulation inhibitors. shares compounds with TAG inh. H9c2 lipid accumulation, Nile Red fluorescence; cells loaded with 200 µM oleic acid. actives 71% (n = 990). inhibition, % at 12.5 µM. AID 651629;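 active = mean inhibition across replicates of 40% or more; inactive = mean inhibition below 40%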
EBI2 antag conf – EBI2 (human) antagonism, single concentration confirmation; shares compounds with EBI2 block; EBI2 beta-arrestin luminescence, 7a,25-OHC antagonism; inhibition, % at 5 µM; actives 29% (n = 2,400);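 active = inhibition of at least 50%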
EBI2 agonist – EBI2 agonism counter-screen; 2,400 tested, under 10 active; activation, % at 5 µM; shares compounds with EBI2 block; EBI2-expressing cells, agonist mode, luminescence, 60 min; 0% vehicle, 100% 7α,25-dihydroxycholesterol control;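 active = activation of at least 50%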
bGal counter – counter-screen for EBI2 antagonists: E. coli beta-galactosidase inhibition; shares compounds with EBI2 block; purified beta-galactosidase, luminescent Galacton Star, 15 min; inhibition, % at 5 µM; actives 1% (n = 2,400); AID 652176;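 active = replicate-average signal at least 3 plate SD below neutral wells, shown as high inhibition, flagging enzyme-inhibiting false positives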;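 note: higher means stronger loss of beta-gal luminescence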
Large screens that a line does not name were inactive (follow-up assays come after a bar, where shown).

Cn1c(O)c(C2=NNC(c3ccc(Cl)cc3)C2)c(=O)n(C)c1=O (configuration not stated)	CCR6 antag 56, CXCR6 inh 34 | CXCR6 antag conf 112
COc1ccc(CN2CCN(C(=O)COc3ccc4ccccc4c3)CC2)c(OC)c1	EBI2 block 78 (no result: TAG inh) | EBI2 antag conf 69 | EBI2 agonist inactive | bGal counter inactive
COC(=O)C1=C(C(=O)OC)SC2(S1)C(C(=O)OC)=C(C(=O)OC)Sc1c2ssc1=O	CCR6 antag 86, CXCR6 inh 68 (no result: APJ antagonist, APJ agonist) | CXCR6 antag conf 56
CN[C@@H](C)[C@@H](O)c1ccccc1	none
CNc1cc(Cl)c2nonc2c1[N+](=O)[O-]	EBI2 block 80, CCR6 antag 98, TAG inh 79, CXCR6 inh 100 (no result: APJ antagonist, APJ agonist) | CXCR6 antag conf 103
COC(=O)C1=C(c2ccc(OCc3ccccc3)cc2)C[C@@H]2CC[C@H]1N2C(=O)NCc1ccc(C(C)(C)C)cc1	TAG inh 70 (no result: APJ antagonist, CCR6 antag, APJ agonist) | H9c2 TAG conf 75
Cc1cccc(C)c1-n1nnnc1C(CCc1ccccc1)N1CCC2(CC1)C(=O)NCN2c1ccccc1 (configuration not stated)	none (no result: APJ antagonist, CCR6 antag, TAG inh, APJ agonist)
CCCCCCC(C)(C)c1ccc([C@@H]2C[C@H](O)CC[C@H]2CCCO)c(O)c1	TAG inh 106 | H9c2 TAG conf 116
CCOC(=O)[C@]12Cc3cc(Cl)ccc3[C@H]1N(C1CCCCC1)C(=O)c1cc(OC)ccc12	EBI2 block 77, CXCR6 inh 42 (no result: APJ antagonist, CCR6 antag, TAG inh, APJ agonist) | CXCR6 antag conf 47
COc1ccc(C(CC(=O)c2ccc3c(c2)OCO3)c2c(O)c3ccccc3oc2=O)cc1OC (configuration not stated)	none (no result: APJ antagonist, CCR6 antag, APJ agonist)
COc1cc(C(=S)N2CCOCC2)cc(OC)c1OC(=O)Cc1ccccc1	none
COc1ccc2[nH]c(C)c(CCNCc3cn(C)c4ccccc34)c2c1	TAG inh 56 | H9c2 TAG conf 46
CNC(=O)NC(O)C(Cl)(Cl)Cl (configuration not stated)	none
CN1CSC(=S)N(C)C1	TAG inh 64 | H9c2 TAG conf 64
Cc1cc([N+](=O)[O-])c(Cl)cc1NC(=O)C(C)C	none (no result: TAG inh)
COc1ccc(C2=CC(c3ccc4c(c3)OCO4)c3c(c4ccccc4oc3=O)O2)cc1OC (configuration not stated)	TAG inh 61 (no result: APJ antagonist, APJ agonist) | H9c2 TAG conf 60
COC(=O)C1=C(c2ccc(OCc3ccccc3)cc2)C[C@@H]2CC[C@H]1N2C(=O)NCc1ccccc1	none
COc1ccc(OC(=O)N(C)C[C@@H]2OCc3cnnn3CCCC(=O)N([C@@H](C)CO)C[C@H]2C)cc1	none (no result: APJ antagonist, CCR6 antag, APJ agonist)
COc1ccc(OC(=O)N(C)C[C@@H]2OCc3cnnn3CCCC(=O)N([C@H](C)CO)C[C@@H]2C)cc1	CXCR6 inh 90 (no result: APJ antagonist, CCR6 antag, APJ agonist) | CXCR6 antag conf inactive
O=C(COc1ccc2ccccc2c1)N1CCN(Cc2c[nH]c3ccccc23)CC1	EBI2 block 83 | EBI2 antag conf 53 | EBI2 agonist inactive | bGal counter inactive
c1ccc(N2[C@@H]3CC[C@H]2c2ccccc2C3)cc1	none (no result: APJ antagonist, CCR6 antag, APJ agonist)
O=C1NCN(c2ccccc2)C12CCN(C(c1ccccc1)c1nnnn1Cc1ccccc1)CC2 (configuration not stated)	none (no result: APJ antagonist, CCR6 antag, TAG inh, APJ agonist)
